Compound activity (PubChem)
Yeast superoxide = caloric restriction mimetics inhibiting age-related superoxide in yeast; S. cerevisiae aged cells, superoxide DHE fluorescence; hits give low values; superoxide response (% of plate mean), % at 10 µM; 0.18% of 330,000 active;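 active = superoxide response under a set limit, about three screen SD below normal, cut at about 65% in these data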;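 note: yeast aged for seven days with compound at 30 °C before DHE staining; 100% = average MFI of all compound-treated wells on the plate with controls excluded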
Tb MetRS inh = Trypanosoma brucei MetRS inhibition; purified T. brucei MetRS, ATP depletion, Kinase-Glo luminescence; inhibition, % at 11.9 µM; 0.4% of 360,000 active;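 active = inhibition above a per-plate cutoff of the control wells' mean inhibition plus 3 SD, cut at about 5.5% in these data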;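 note: 0% = DMSO wells median and 100% = median of wells with control inhibitor compound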
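System: purified T. brucei MetRS enzyme / Detection: Kinase-Glo luciferase luminescence reporting remaining unconsumed ATP / Medium: HEPES buffer with MgCl2, KCl, DTT, spermine, BSA, pyrophosphatase / Replication: singlicate, one well per compound / Evaluation: percent inhibition relative to median high and low control wells / Schedule: 2 h aminoacylation at 25 °C after 15 min preincubation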
IDE cell inh = inhibitors of human insulin-degrading enzyme in cells. 0.41% of 320,000 active. inhibition, % at 5.59 µM. HEK cells, FAbetaB cleavage, fluorescence polarization. P14735;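 active = percent inhibition above the average of all tested compounds plus 3 SD, set per screening campaign, cut at about 16% in these data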;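 note: IDE supplied by intact live HEK cells; FP after avidin binding of uncleaved biotin substrate so inhibition keeps polarization high; 0% = DMSO wells and 100% = 60 µM reference IDE inhibitor Ii1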
Efflux pump mplx = inhibitors of Candida antifungal efflux pumps expressed in yeast | inhibition, % at 10 µM | S. cerevisiae Candida pump triplex, Nile Red efflux | 0.44% of 330,000 active;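 active = plate passing quality check with inhibition over a set limit, or well fluorescence over plate mean plus 4 SD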;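 note: Nile Red retained in pooled yeast measured as flow cytometry median fluorescence; 0% = buffer negative control and 100% = Enniatin B positive control; higher means more Nile Red kept so more efflux inhibition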
IDE act = boosts human insulin-degrading enzyme activity in HEK cells; activation, % at 5.96 µM; FAbeta-B cleavage, fluorescence polarization; 0% vehicle, 100% cell-free pure enzyme wells; P14735; 0.073% of 340,000 active;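 active = activation above the mean of all tested compounds plus 3 SD, set per screening campaign, cut at about 17% in these data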
HDAC3 inhib = inhibitors of human histone deacetylase 3. O15379. recombinant HDAC3, fluorogenic peptide/trypsin coupled, fluorescence. inhibition, % at 8.3 µM. 0.15% of 320,000 active. AID 2718; in the data active = inhibition above about 26%, passing the limit was not always enough; inconclusive = no clear call, values can overlap the other calls
Superoxide pick = confirmation of caloric restriction mimetics inhibiting yeast age-related superoxide; S. cerevisiae aging, superoxide DHE fluorescence; hits give low values; shares compounds with Yeast superoxide; superoxide response (% of plate), % at 10 µM; 1% of 850 active; AID 434994;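 active = superoxide signal below 65% of the plate average of sample wells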;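 note: cells aged with compound for 7 days at 30 degrees C before staining; 100% equals mean DHE fluorescence of all compound wells on the plate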
DHE counter = DHE fluorescence interference, counter-screen artifact; shares compounds with Yeast superoxide; S. cerevisiae BY4741, flow cytometry; hits give low values; 850 tested, under 10 active; fluorescence response, % at 10 µM; AID 435000;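 active = fluorescence response below 15%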;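 note: percent of the mean fluorescence averaged over all compound wells on the plate; lower means stronger quenching of DHE signal or ROS scavenging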
The depositor's hits bear a star; ? = inconclusive; · = no result given. This is a sample that favours compounds with a hit; in the whole collection about 1.4% have one here.

SMILES	Yeast superoxide	Tb MetRS inh	IDE cell inh	Efflux pump mplx	IDE act	HDAC3 inhib	others
COc1cccc2nc3cc(C)c(C)cc3nc12	63*	-7	-2	0	3	3
CCCOc1ccc(-c2c(=O)n(OCC(=O)OCC)c3ccccc3[n+]2[O-])cc1	98	0	0	0	-6	34*
CCCCCCCCN1C(=O)[C@H](CC(=O)NCCc2ccccc2OC)C[C@@]2(C(=O)OCC)CCC=C12	·	-1	·	·	·	·
COc1ccc2cc(C3CC=C(COC(C)=O)CN3S(=O)(=O)c3ccccc3[N+](=O)[O-])n(C(=O)OC(C)(C)C)c2c1 (stereo unspecified)	·	0	·	·	·	·
COC(=O)c1ccc(OC(=O)c2ccco2)cc1	97	0	-2	0	4	56*
Nn1c(SCC(=O)Nc2ccc3c(c2)OCCO3)nnc1-c1ccccn1	54*	-1	2	1	-1	-6	Superoxide pick=104;DHE counter=93
CN/N=C(\Cc1nc2ccccc2[nH]1)c1ccc([N+](=O)[O-])cc1	·	4	·	·	-4	·
O=C(C[n+]1ccc(-c2ccccc2)cc1)Nc1ccc([N+](=O)[O-])cc1	90	0	2	0	1	4
CNC(=O)c1ccc(Nc2nnc(-c3ccc(C)c(S(=O)(=O)NCC4CCCO4)c3)c3ccccc23)cc1 (stereo unspecified)	103	1	4	0	-1	4	Superoxide pick=110;DHE counter=114
Cc1cc([N+](=O)[O-])ccc1NC(=O)C(C)N1CCN(c2ccccn2)CC1 (stereo unspecified)	116	0	1	0	4	2	Superoxide pick=84;DHE counter=96
COc1ccccc1OCCNC(=O)c1ccc(Br)cc1	58*	-1	-3	0	4	-1	Superoxide pick=81;DHE counter=100
Cc1cc(C)cc(NC(=O)N2CCNC(=O)C2CC(=O)Nc2cc(Cl)ccc2Cl)c1 (stereo unspecified)	64*	0	11	0	0	-6	Superoxide pick=99;DHE counter=109
COc1cc2c(cc1OC)C(c1ccsc1)CC(=O)N2 (stereo unspecified)	108	-1	1	0	2	4
CC(NC(=O)C(=O)N1CCCCC1)C(c1cccs1)N1CCN(C)CC1 (stereo unspecified)	88	-2	3	0	2	-2
CC1C(=O)N(Cc2ccccc2F)c2ccccc2N1C(=O)c1c(F)cccc1F (stereo unspecified)	65*	0	-1	1	0	-9	Superoxide pick=92;DHE counter=99
CC(=O)NC12CC3CC(C1)CC(C(=O)Nc1c(C)n(C)n(-c4ccccc4)c1=O)(C3)C2	62*	0	2	0	1	-6	Superoxide pick=97;DHE counter=108
Cc1cc(C)n2nc(C(=O)OCC(=O)NNC(=O)c3ccccc3)nc2n1	76	0	3	0	-2	-1
CCOc1ccc2[nH]c(C)c(CN3CCOCC3)c(=O)c2c1	118	0	-2	0	-5	-9
COc1ccc(NC(=O)CNc2cc(S(=O)(=O)N3CCOCC3)ccc2NCC2CCCO2)cc1 (stereo unspecified)	84	1	-5	0	-8	4
CNS(=O)(=O)c1cc(-c2nnc(Nc3ccc(NC(C)=O)cc3)c3ccccc23)ccc1C	51*	-1	-2	0	3	-1	Superoxide pick=104;DHE counter=96
Cc1ccc(C(=O)N2CCN(c3ncccn3)CC2)cc1	65*	0	·	0	0	-9	Superoxide pick=97;DHE counter=93
CCOc1ncccc1C(=O)N1CCN(c2cc(Cl)ccc2C)CC1	106	0	-1	0	-1	3	Superoxide pick=90;DHE counter=112
CCc1ccc(N2CSC3=C(C#N)C(c4cccs4)CC(=O)N3C2)cc1 (stereo unspecified)	97	0	0	0	-11	17
Cc1cc(C)n(-c2nnc(NC34CC5CC(CC(C5)C3)C4)nn2)n1	64*	0	0	1	0	1	Superoxide pick=87;DHE counter=98
CCc1ccc(NC(=O)CSc2ccc(-c3ccccn3)nn2)cc1	59*	0	2	0	1	-10	Superoxide pick=126;DHE counter=113
SMILES	Yeast superoxide	Tb MetRS inh	IDE cell inh	Efflux pump mplx	IDE act	HDAC3 inhib	others
COc1cccc(C(=O)Oc2cc(N)n(S(=O)(=O)c3ccc(C)cc3)n2)c1OC	95	0	-3	0	1	53*
CCOc1ccc(NC(=O)CCn2nc(C)c(S(=O)(=O)N3CCCCC3)c2C)cc1	58*	1	0	0	1	5	Superoxide pick=99;DHE counter=99
COc1ccc(/C=C2\SC(=Nc3ccccc3)NC2=O)cc1	107	·	·	0	·	1
Cn1c(=O)c2[nH]c(CCc3ccncc3)nc2n(C)c1=O	·	0	·	·	4	·
N#Cc1ccc(N2CCN(C(=O)c3cccc(F)c3)CC2)c(F)c1	109	0	1	0	1	-4	Superoxide pick=99;DHE counter=102
O=[N+]([O-])c1ccc(/C=C/c2ccncc2)cc1	62*	0	-2	0	0	0
CCC(=O)c1ccc(N2CCN(C(=O)c3ccccc3)CC2)c(F)c1	85	-1	1	0	0	2	Superoxide pick=106;DHE counter=96
O=C(Cn1c(=O)oc2cc(S(=O)(=O)N3CCCC3)ccc21)Nc1ccccn1	·	0	·	·	·	·
O=C(CC1C(=O)NCCN1C(=O)Nc1ccc(F)cc1F)Nc1cc(Cl)ccc1Cl (stereo unspecified)	112	0	6	0	0	5
COc1cccc(CNC(=O)Cn2ccc3cc(S(=O)(=O)N4CCCCCC4)ccc32)c1OC	110	0	2	0	0	4
O=C(/C=C/c1ccc(Cl)cc1)c1cccnc1	119	-1	4	0	-10	4
Cc1cc(NC(=O)CSc2nnc(-c3ccc(S(=O)(=O)N4CCCC4)cc3)n2C)no1	51*	0	2	0	-6	6	Superoxide pick=90;DHE counter=108
CCN(CC)Cc1cc(NC2=NS(=O)(=O)c3ccccc32)ccc1OC(=O)c1ccccc1	63*	1	-4	1	2	-7	Superoxide pick=103;DHE counter=109
Cc1ccc(-n2cc(-c3ccccc3)c3c(NN4CCOCC4)ncnc32)cc1	62*	0	4	0	-3	6	Superoxide pick=88;DHE counter=101
CC(C)(C)c1ccc(/C=C/C(=O)c2ccc(NC3=NCCCS3)cc2)cc1	46*	0	3	1	-4	3	Superoxide pick=113;DHE counter=122
CC(=O)Nc1ccc(Nc2nnc(-c3ccc(C)c(S(=O)(=O)NCC4CCCO4)c3)c3ccccc23)cc1 (stereo unspecified)	86	0	8	0	-5	1	Superoxide pick=107;DHE counter=104
O=C(NN=C1CCCCCC1)c1cn(-c2ccccc2)nc1-c1ccccc1	64*	0	-1	1	6	1	Superoxide pick=126;DHE counter=103
CCCN(CCC)CC(O)Cn1c2ccccc2c2ccccc21 (stereo unspecified)	80	0	2	0	1	-3	Superoxide pick=97;DHE counter=94
CCc1nnc(NC(=O)c2ccc(S(=O)(=O)N3CCCC(C)C3)cc2)o1 (stereo unspecified)	64*	0	-1	0	1	2	Superoxide pick=103;DHE counter=107
CN1C(=O)C(N=Nc2ccccc2C(=O)O)N(C)C1=S (stereo unspecified)	127	-1	21*	0	-42	13
Cc1nc2ccccn2c1C(=O)NNC(=O)Nc1cccc(C(F)(F)F)c1	64*	0	-1	0	0	0	Superoxide pick=105;DHE counter=89
